Structures are written as SMILES. Calls of active or inactive are those of the source.

One data set concerns the target Cytochrome P450 3A4 (Homo sapiens, UniProt P08684). Put plainly: Inhibition of human CYP3A4 assessed as reduction in luciferin-PPXE conversion to D-luciferin at 12.5 to 25 uM by luminescence assay. It is filed as ADME. Put shortly:
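P450-Glo luminescence assays used recombinant human CYP3A4 or CYP2D6 with conversion of luciferin-PPXE to D-luciferin. Ketoconazole (CYP3A4) and quinidine (CYP2D6) served as reference inhibitors.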

Data set [1] has as its system Mus musculus. Put plainly: Toxicity in Albino Swiss CD-1 mouse assessed as effect on spontaneous locomotar activity at 25 to 150 mg/kg, ip treated 30 mins prior to test. The class given is organism-based. Conditions: in vivo, 0.5 h. Put shortly: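 Male CD-1 mice were dosed ip at 25, 50, 100 or 150 mg/kg 30 min before testing and then placed singly in activity cages. Light-beam crossings were counted over 30 min in 10 min intervals.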

In data set [2] the test system is Mus musculus. Briefly: Antiallodynic activity in oxaliplatin-induced Albino Swiss CD-1 mouse model of peripheral neuropathy assessed as elevation in pain sensitivity threshold at 50 mg/kg, ip administered 30 mins prior to oxaliplatin challenge relative to control. The class given is functional. The procedure, abridged: (§1)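 Male CD-1 mice, 18–25 g, that had developed oxaliplatin-induced tactile allodynia were dosed ip 30 min before testing. Doses were 25, 50 or 100 mg/kg, or 50, 100 or 150 mg/kg for the reference. Vehicle was 1% aqueous Tween 80. Paw-withdrawal force was measured by von Frey filaments. Data are mean ± SEM, analysed by repeated-measures ANOVA with Dunnett's test against oxaliplatin plus vehicle mice.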

For data set [3], the system named is Mus musculus. Put plainly: Anticonvulsant activity in Albino Swiss CD-1 mouse assessed as protection against maximal electroshock-induced seizures at 100 mg/kg, ip pretreated up to 2 hrs followed by 50 Hz current induction for […] relative to control. The class given is functional.
Data set [4] relates to Mus musculus. Put plainly: Antinociceptive activity in Albino Swiss CD-1 mouse assessed as inhibition of capsaicin-induced nociception by measuring time spent licking injected paw at 100 mg/kg, ip administered 30 mins mins prior to capsaicin challenge measured for 5 mins relative to control. The class given is functional. Conditions: Swiss CD-1, ip. The procedure, abridged:
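Mice (male CD-1, 18–25 g) were pretreated ip 30 min before intraplantar capsaicin. Doses were 25, 50 or 100 mg/kg, or 100, 150 or 200 mg/kg for the reference. Vehicle was 1% Tween 80 at 10 mL/kg. Duration of nociceptive response was scored over 5 min after injection. Data are mean ± SEM of 8–10 mice, by one-way ANOVA with Dunnett's test against vehicle.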

Data set [5] concerns Mus musculus. Put plainly: Anticonvulsant activity in ip dosed Albino Swiss CD-1 mouse assessed as protection against maximal electroshock-induced seizures pretreated up to 2 hrs followed by 50 Hz current induction for […] measured at time to peak effect. The class given is functional. Conditions: Swiss CD-1, ip.
The test system of data set [6] is Mus musculus. Put plainly: Antinociceptive activity in Albino Swiss CD-1 mouse assessed as inhibition of formalin-induced neurogenic pain response administered ip 30 mins before formalin injection measured up to 5 mins. The class given is functional. The settings on record: Swiss CD-1, ip. The procedure, abridged: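 Male CD-1 mice were given test agents ip 30 min before subcutaneous intraplantar formalin. Doses were 12.5, 25 or 50 mg/kg, or 100, 150 or 200 mg/kg for the reference. Vehicle was 1% Tween 80 at 10 mL/kg. Paw licking time was recorded in phase I (0–5 min) and phase II (15–30 min). Data are mean ± SEM of 8–10 mice, by Dunnett's test. ED50 was obtained by log-probit analysis with 95% confidence limits.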

For data set [7], the species on record is Rattus norvegicus. Put plainly: Displacement of [3H]diltiazem from L-type calcium channel diltiazem binding site in rat cerebral cortical membranes at 100 uM after 60 mins. It is filed as cell membranes. The procedure, abridged:
(§2)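 Radioligand binding was run as a contract service. Percent inhibition of specific labelled-ligand binding was measured at 100 μM test compound, or 200 μM for hERG.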

For data set [8], the species on record is Rattus norvegicus. Put plainly: Displacement of omega[125I]conotoxin from N-type calcium channel in rat cerebral cortex at 100 uM by scintillation spectrophotometry. Put shortly: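 Run commercially by an outside contract lab, with the compound tested at 100 μM. The read-out was percent inhibition of binding of the radiolabelled ligand, reported as compound binding.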

Data set [9] is filed under the species Rattus norvegicus. Put plainly: Displacement of [3H]CGP 39653 from NMDA receptor in rat cerebral cortex at 100 uM after 60 mins by liquid scintillation counting. Put shortly:
as §2

For data set [10], the species on record is Mus musculus. Briefly: Potency index, ratio of valproic acid ED50 to compound ED50 for protection against pentylenetetrazole-induced seizures in Albino Swiss CD-1 mouse. The class given is functional.
The target of data set [11] is Voltage-gated inwardly rectifying potassium channel KCNH2 (Homo sapiens, UniProt Q12809). Put plainly: Displacement of [3H]astemizole from human hERG expressed in HEK293 cell membrane at 200 uM after 90 mins by liquid scintillation counting. The class given is cell membranes. Conditions: hek293, 1.5 h. The procedure, abridged: as §2
Data set [12] deals with Mus musculus. Put plainly: Antiallodynic activity in oxaliplatin-induced Albino Swiss CD-1 mouse model of peripheral neuropathy assessed as elevation in pain sensitivity threshold at 100 mg/kg, ip administered 30 mins prior to oxaliplatin challenge relative to control. The class given is functional. Put shortly: as §1

Voltage-gated inwardly rectifying potassium channel KCNH2, sequence (Q12809 whole entry): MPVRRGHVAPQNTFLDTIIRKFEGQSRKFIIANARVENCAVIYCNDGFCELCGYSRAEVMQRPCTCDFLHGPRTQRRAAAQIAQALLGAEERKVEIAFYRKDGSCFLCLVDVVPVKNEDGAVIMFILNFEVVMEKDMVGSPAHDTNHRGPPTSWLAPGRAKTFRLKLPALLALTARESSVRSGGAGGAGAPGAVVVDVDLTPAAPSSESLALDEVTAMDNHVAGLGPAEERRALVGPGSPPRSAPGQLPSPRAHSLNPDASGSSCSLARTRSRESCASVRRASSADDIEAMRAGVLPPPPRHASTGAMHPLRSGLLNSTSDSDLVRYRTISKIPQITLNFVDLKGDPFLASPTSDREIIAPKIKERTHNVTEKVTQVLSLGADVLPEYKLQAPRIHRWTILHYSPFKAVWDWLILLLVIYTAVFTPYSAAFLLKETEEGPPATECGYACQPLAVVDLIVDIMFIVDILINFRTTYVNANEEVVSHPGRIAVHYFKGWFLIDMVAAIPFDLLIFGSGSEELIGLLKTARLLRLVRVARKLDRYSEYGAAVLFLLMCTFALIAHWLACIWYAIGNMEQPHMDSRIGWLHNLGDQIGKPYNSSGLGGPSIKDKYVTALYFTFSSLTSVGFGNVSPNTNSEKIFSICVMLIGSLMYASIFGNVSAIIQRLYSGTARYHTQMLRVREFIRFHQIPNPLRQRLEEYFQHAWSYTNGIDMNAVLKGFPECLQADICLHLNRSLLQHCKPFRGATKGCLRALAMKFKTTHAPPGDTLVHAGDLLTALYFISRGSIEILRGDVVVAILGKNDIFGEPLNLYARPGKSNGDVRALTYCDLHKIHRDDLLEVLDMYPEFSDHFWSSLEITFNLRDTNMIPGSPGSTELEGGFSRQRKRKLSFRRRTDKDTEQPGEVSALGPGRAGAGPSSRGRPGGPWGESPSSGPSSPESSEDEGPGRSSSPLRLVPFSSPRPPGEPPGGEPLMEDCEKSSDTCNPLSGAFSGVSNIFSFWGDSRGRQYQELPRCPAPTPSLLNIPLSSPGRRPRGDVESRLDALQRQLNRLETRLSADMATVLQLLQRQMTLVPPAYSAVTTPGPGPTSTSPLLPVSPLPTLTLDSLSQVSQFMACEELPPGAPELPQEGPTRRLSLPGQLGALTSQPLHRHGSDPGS
Cytochrome P450 3A4, sequence (P08684 whole entry): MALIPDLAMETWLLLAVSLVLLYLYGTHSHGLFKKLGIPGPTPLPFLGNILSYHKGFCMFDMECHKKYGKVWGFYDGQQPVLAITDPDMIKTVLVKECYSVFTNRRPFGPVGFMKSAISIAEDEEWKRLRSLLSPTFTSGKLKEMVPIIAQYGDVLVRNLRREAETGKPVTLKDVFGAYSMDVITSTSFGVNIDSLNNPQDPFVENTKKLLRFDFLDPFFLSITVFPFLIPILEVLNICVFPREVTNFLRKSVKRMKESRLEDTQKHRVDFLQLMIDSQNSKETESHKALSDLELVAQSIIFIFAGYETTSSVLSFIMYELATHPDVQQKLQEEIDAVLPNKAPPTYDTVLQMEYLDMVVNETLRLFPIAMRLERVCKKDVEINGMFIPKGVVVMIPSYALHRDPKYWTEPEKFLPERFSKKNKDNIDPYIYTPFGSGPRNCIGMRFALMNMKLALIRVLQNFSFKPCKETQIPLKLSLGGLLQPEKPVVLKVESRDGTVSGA

As to `COCC(C(=O)N1CCN(c2ccc(C(F)(F)F)cc2)CC1)N1C(=O)CCC1=O` (stereo not drawn), the “inhibition (INH)” value (on Cytochrome P450 3A4; in [11]) was “Not Active” each time. The Activity entry in the data set with Mus musculus [1] is “Non-Toxic”; with Mus musculus [2], 121%; with Mus musculus [3], 75 - 100%; in the data set on Mus musculus [12] it was 149.2%. Besides, the inhibition in vivo at 100 mg/kg in the data set with Mus musculus [4] is 59.3%. For the same compound, the ED50 in the data set on Mus musculus [5] is 79.5 to 83.3 mg/kg; with Mus musculus [6] it was 26 mg/kg. Further, the inhibition result in the data set filed under Rattus norvegicus [7], in the data set listed under Rattus norvegicus [8] and in the data set filed under Rattus norvegicus [9] was “inactive” in each case. Also, the “Ratio ED50” value in the data set listed under Mus musculus [10] is 2.
